Published values of several laboratories.
Lines come from different studies, so protocols differ.
Target: Platelet-derived growth factor receptor beta (PDGFRB, Homo sapiens, UniProt P09619)

SMILES | observed | action | method | quantity | result
C=CC(=O)Nc1cccc(CN2C(=O)N(c3c(Cl)c(OC)cc(OC)c3Cl)Cc3cnc(NCCCCN(CC)CC)nc32)c1 | binding |  | competition with immobilised ligand | Kd | 480 nM
FC(F)(F)c1ccc(CNc2ccc(Cc3c[nH]c4ncc(Cl)cc34)cn2)cn1 | enzyme activity | inhibitor |  | IC50 | 8 nM
Cc1cc(Nc2cc3ncccc3c(N[C@@H]3C[C@H]4CC[C@@H](C3)N4CCC#N)n2)n[nH]1 | binding |  | competition with immobilised ligand | Kd | 68 nM
Cc1ccc(NC(=O)c2ccc(C)c(C(F)(F)F)c2)cc1C#Cc1nn(C2CCC(O)CC2)c2ncnc(N)c12 (centres unmarked) | enzyme activity | inhibitor | radiometric | IC50 | > 10000 nM
COc1ccc2c(Oc3ccc4c(C(=O)Nc5ccccc5N)cccc4c3)ccnc2c1 | enzyme activity | inhibitor |  | IC50 | 93 nM
Cc1ccc(NC(=O)c2ccc(CN3CCS(=N)(=O)CC3)cc2)cc1Nc1nccc(-c2cccnc2)n1 | binding |  | competition with immobilised ligand | Kd | 19 nM
Cc1cnc(-c2ccc(-c3ccc(NC(=O)Nc4c(F)cc(F)cc4F)cc3F)c3c2C(=O)NC3)[nH]1 | binding |  | competition with immobilised ligand | Kd | 0.4 nM
CCN1CCN(Cc2ccc(C(=O)Nc3ccc(C)c(Oc4ccc5c(c4)CC(=O)N5)c3)cc2C(F)(F)F)CC1 | enzyme activity | inhibitor |  | IC50 | > 10000 nM
